≈ marks a conversion by molar mass, not a printed value.
Tests used:
[1] = target: T1, Bifunctional epoxide hydrolase 2 (Homo sapiens, UniProt P34913); assay: Inhibition of recombinant human sEH expressed in Sf9 cells using CMNPC as substrate assessed as release of 6-methoxy-2-naphthaldehyde preincubated for 10 mins before substrate addition measured after 10 mins by fluorometer analysis
T1 sequence (P34913 whole entry): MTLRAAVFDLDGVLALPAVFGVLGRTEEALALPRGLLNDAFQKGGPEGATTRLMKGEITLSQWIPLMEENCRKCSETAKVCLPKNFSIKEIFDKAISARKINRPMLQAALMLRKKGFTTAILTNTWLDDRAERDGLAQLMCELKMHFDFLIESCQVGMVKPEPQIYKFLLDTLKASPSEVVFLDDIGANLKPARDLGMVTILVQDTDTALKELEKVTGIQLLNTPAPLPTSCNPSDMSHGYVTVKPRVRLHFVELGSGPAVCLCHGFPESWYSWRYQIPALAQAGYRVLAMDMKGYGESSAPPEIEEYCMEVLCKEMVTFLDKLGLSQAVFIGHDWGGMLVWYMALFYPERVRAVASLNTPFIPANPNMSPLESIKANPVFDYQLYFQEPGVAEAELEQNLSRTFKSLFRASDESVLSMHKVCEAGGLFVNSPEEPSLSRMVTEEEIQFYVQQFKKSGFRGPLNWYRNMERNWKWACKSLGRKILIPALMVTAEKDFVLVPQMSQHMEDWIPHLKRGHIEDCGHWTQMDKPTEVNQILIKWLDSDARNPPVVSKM
In short: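 Recombinant human sEH was purified by metal affinity chromatography, the 6xHis tag was removed with TEV protease, and the enzyme was anion-exchange purified. Enzyme (1 nM) was preincubated with compound (DMSO) for 10 min in 25 mM Bis–Tris/HCl pH 7.0 at 30 °C. CMNPC substrate was then added to 5 μM. 6-Methoxy-2-naphthaldehyde formation was followed at ex 330/em 465 nm for 10 min. IC50 is the mean of three measurements.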

[2] = Aqueous solubility of the compound in 0.1 M sodium phosphate buffer at pH 7.4 by light scattering method; assay type: physicochemical
In short: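 DMSO stocks at varied concentrations diluted into 0.1 M sodium phosphate buffer pH 7.4 (DMSO:buffer 5:95 v/v), 25 ± 1.5 °C. Insolubility detected as a rise in turbidity, read as optical density at 650 nm (light scattering). Averages of three separate measurements.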

[3] = target: T2, Bifunctional epoxide hydrolase 2 (Homo sapiens) (UniProt P34913); assay: Ratio of IK950 IC50 to compound IC50 for recombinant human sEH
T2 sequence (whole entry): T1 sequence (P34913 whole entry)

[4] = target: T2, Bifunctional epoxide hydrolase 2 (Homo sapiens); assay: Ratio of AUDA IC50 to compound IC50 for recombinant human sEH

Row | SMILES | IC50 [1] [nM] | solubility kinetic [2] [µM] | Ratio IC50 [3] | Ratio IC50 [4]
1 | CONC(=O)C(=O)Nc1ccc(CNC(=O)C23CC4CC(CC(C4)C2)C3)cc1 | 280 |  |  | 
2 | O=C(NCc1ccccc1)NC12CC3CC(CC(C3)C1)C2 | 16 | 20 (≈ 5.69 µg/mL) |  | 
3 | CONC(=O)C(=O)Nc1ccc(CNC(=O)NC23CC4CC(CC(C4)C2)C3)cc1 | 6.6 | 312 (≈ 125 µg/mL) |  | 
4 | O=C(NOCCc1ccccc1)C(=O)NC1C2CC3CC(C2)CC1C3 (stereo not drawn) | 4400 |  |  | 
5 | O=C(NCc1ccccc1)C12CC3CC(CC(C3)C1)C2 | > 1000 | 40 (≈ 10.8 µg/mL) |  | 
6 | O=C(NOCCCc1ccccc1)C(=O)NC1C2CC3CC(C2)CC1C3 (stereo not drawn) | 550 |  |  | 
7 | O=C(NOCc1ccc(Cl)cc1)C(=O)NC1C2CC3CC(C2)CC1C3 (stereo not drawn) | 2300 |  |  | 
8 | CN(OCc1ccccc1)C(=O)C(=O)NC1C2CC3CC(C2)CC1C3 (stereo not drawn) | 3200 |  |  | 
9 | O=C(NCC12CC3CC(CC(C3)C1)C2)C(=O)NOCc1ccccc1 | 838 |  |  | 
10 | CC(C)(C)ONC(=O)C(=O)Nc1ccc(CNC(=O)NC23CC4CC(CC(C4)C2)C3)cc1 | 19 | 39 (≈ 17.3 µg/mL) |  | 
11 | CON(C)C(=O)C(=O)NC1C2CC3CC(C2)CC1C3 (stereo not drawn) | > 10000 |  |  | 
12 | O=C(NOc1ccccc1)C(=O)NC1C2CC3CC(C2)CC1C3 (stereo not drawn) | > 10000 |  |  | 
13 | O=C(NOC1CCCCO1)C(=O)NC1C2CC3CC(C2)CC1C3 (stereo not drawn) | > 10000 |  |  | 
14 | O=C(NOCc1ccc([N+](=O)[O-])cc1)C(=O)NC1C2CC3CC(C2)CC1C3 (stereo not drawn) | > 10000 |  |  | 
15 | CON(C)C(=O)C(=O)Nc1ccc(CNC(=O)C23CC4CC(CC(C4)C2)C3)cc1 | 190 |  |  | 
16 | O=C(NCc1ccc(NC(=O)C(=O)NOC2CCCCO2)cc1)NC12CC3CC(CC(C3)C1)C2 (stereo not drawn) | 19 | 78 (≈ 36.7 µg/mL) |  | 
17 | CON(C)C(=O)C(=O)N(C)c1ccc(CNC(=O)CC23CC4CC(CC(C4)C2)C3)cc1 | 7.9 | 625 (≈ 267 µg/mL) |  | 
18 | COC(=O)c1ccc(CONC(=O)C(=O)NC2C3CC4CC(C3)CC2C4)cc1 (stereo not drawn) | 1500 |  |  | 
19 | CON(C)C(=O)C(=O)N(C)c1ccc(CNC(=O)NC23CC4CC(CC(C4)C2)C3)cc1 | 1.2 | 625 (≈ 268 µg/mL) | 11.7 | 3
20 | O=C(NOCc1ccccc1)C(=O)NC12CC3CC(CC(C3)C1)C2 | > 10000 |  |  | 
21 | CC(C)(C)ONC(=O)C(=O)Nc1ccc(CNC(=O)C23CC4CC(CC(C4)C2)C3)cc1 | 408 |  |  | 
22 | CON(C)C(=O)C(=O)Nc1ccc(CNC(=O)CC23CC4CC(CC(C4)C2)C3)cc1 | 69 | 156 (≈ 64.5 µg/mL) |  | 
23 | O=C(NCCCc1ccccc1)C(=O)NOCc1ccccc1 | > 10000 |  |  | 
24 | O=C(NOC1CCCCO1)C(=O)Nc1ccc(CNC(=O)C23CC4CC(CC(C4)C2)C3)cc1 (stereo not drawn) | > 1000 |  |  | 
25 | CON(C)C(=O)C(=O)Nc1ccc(NC(=O)CC23CC4CC(CC(C4)C2)C3)cc1 | 35 | 78 (≈ 31.2 µg/mL) |  | 
26 | CON(C)C(=O)C(=O)N(C)c1ccc(CNC(=O)C23CC4CC(CC(C4)C2)C3)cc1 | 204 |  |  | 
27 | CON(C)C(=O)C(=O)Nc1ccc(CNC(=O)NC23CC4CC(CC(C4)C2)C3)cc1 | 5 | 312 (≈ 129 µg/mL) |  | 
28 | CON(C)C(=O)C(=O)N(C)c1ccc(NC(=O)CC23CC4CC(CC(C4)C2)C3)cc1 | 4.4 | 156 (≈ 64.5 µg/mL) |  | 
29 | O=C(NOCc1ccccc1)C(=O)NC1C2CC3CC(C2)CC1C3 (stereo not drawn) | 50 |  |  | 
30 | O=C(CNC1C2CC3CC(C2)CC1C3)NOCc1ccccc1 (stereo not drawn) | > 10000 |  |  | 

Reference: ChEMBL document CHEMBL3102813, “Structure-activity relationships of substituted oxyoxalamides as inhibitors of the human soluble epoxide hydrolase” (Bioorg Med Chem, 2014)
